Measurements reported in publication PMC7416514 (Clinical & experimental metastasis, 2011).
“And” between values parts separate entries of the source, which are not always exact repeats. Equal values may be shown once.

How the values were obtained:
231-BR cells [1] = experiment: MTT-based viability assay; type: cell-based; details: Homo sapiens, 48 h, read-out: IC50 viability of 231-BR cells
Outline: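 231-BR cells in 10% FBS had continuous exposure to test compound over 1–100 nM for 48 h, then an MTT viability read-out. Viability is expressed as percent of vehicle control. There were three separate experiments with n = 4 per point; log10-transformed data went to mixed-model ANOVA with Dunnett post-hoc comparison.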

231-BR cells [2] = experiment: Western blot of apoptotic markers and phosphorylated Histone H3; type: cell-based, human
Outline: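 231-BR cells were treated with test compound at 5 or 10 nM for the indicated times, then lysed and run on SDS-PAGE with immunoblotting. Antibodies: PLK-1, phospho-histone H3, cleaved and total caspase 9, 8 and 3. Tubulin served as the loading control.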

[3] = Whole body autoradiography tissue uptake; type: in vivo, rats; details: rat, single 12.5 mg/kg dose
Outline: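 Rats received a single dose of [14C]-labelled test compound and were sacrificed at timed points up to 24 h. Radioactivity in whole-body sections (brain, striatum, blood) was quantified by phosphoimager against 14C autoradiography standards. Results are μg equivalents/g tissue; limit of quantitation 0.051 μg equivalents/g.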

231-BR cells [4] = experiment: 231-BR experimental brain metastasis prevention model; type: in vivo, nu/nu NRC mice; details: for Micrometastases Mean: vehicle 239
Outline: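 Female nu/nu NRC mice, 5–7 weeks old, received 175,000 231-BR cells into the left cardiac ventricle. On day 3 they were randomised to test compound or vehicle (2% Cremophor EL, 2% N,N-dimethylacetamide in acidified pH 5 water). Brains were bisected sagittally; ten serial 10-micron sections every 300 microns through the right hemisphere were scored at 50×. Micro and large (>300 micron) lesions are given as mean per section, from two experiments combined, by mixed-model ANOVA with Dunnett adjustment.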

231-BR cells [5] = experiment: Survival study in 231-BR brain metastasis model; type: in vivo, nu/nu NRC mice; details: 50 mg/kg
231-BR cells [6] = experiment: Clonogenic survival assay with irradiation; type: cell-based, human; details: 40 nM, 2 h prior to irradiation, surviving fraction of 0.1
[7] = Preliminary dose finding experiments; type: in vivo; details: 75 mg/kg, intraperitoneally every other day, mice
[8] = phase I study in 40 patients ref 6; cited from earlier work
TP53 mutant cells = details: cited from earlier work

Compound: C[C@@H](Oc1cc(-n2cnc3ccc(CN4CCN(C)CC4)cc32)sc1C(N)=O)c1ccccc1C(F)(F)F [GSK461364A]
- IC50 (231-BR cells [1]): ~5 nM
- pHH3 levels (Western blot) (231-BR cells [2]; 231-BR cells treated with 5 and 10 nM): increase in pHH3 levels
- cleaved caspase 9 and cleaved caspase 3 (Western blot) (231-BR cells [2]; 231-BR cells treated with 5 or 10 nM): Cleaved caspase 9 and cleaved caspase 3 were observed
- Tissue uptake, Brain ([3]; 0.5 h): 3.192 μg equivalents/g tissue
- Tissue uptake, Brain (striatum) ([3]; 0.5 h): 4.283 μg equivalents/g tissue
- Tissue uptake, Choroid plexus ([3]; 0.5 h): 32.560 μg equivalents/g tissue
- Tissue uptake, Meninges ([3]; 0.5 h): 10.305 μg equivalents/g tissue
- Tissue uptake, Blood (cardiac) ([3]; 0.5 h, listed as [^14C]GSK461364A, 12.5 mg/kg): 2.4 μg equivalents/g tissue and 2.396^a μg equivalents/g tissue
- Drug uptake in the brain or striatum ([3]; 30 min post-injection): 3.2–4.3 μg equivalents/g of tissue
- Tissue uptake, Blood (cardiac) ([3]; 2 h): 0.730 μg equivalents/g tissue
- Tissue uptake, Brain ([3]; 2 h): 0.363 μg equivalents/g tissue
- Tissue uptake, Brain (striatum) ([3]; 2 h): 0.522 μg equivalents/g tissue
- Tissue uptake, Choroid plexus ([3]; 2 h): 9.734 μg equivalents/g tissue
- Tissue uptake, Meninges ([3]; 2 h): 1.236 μg equivalents/g tissue
- Tissue uptake, Blood (cardiac) ([3]; 6 h): 0.183 μg equivalents/g tissue
- Tissue uptake, Brain ([3]; 6 h): 0.088 μg equivalents/g tissue
- Tissue uptake, Brain (striatum) ([3]; 6 h): 0.225 μg equivalents/g tissue
- Tissue uptake, Choroid plexus ([3]; 6 h): 2.790 μg equivalents/g tissue
- Tissue uptake, Meninges ([3]; 6 h): 1.239 μg equivalents/g tissue
- Tissue uptake, Brain ([3]; 24 h): 0.126 μg equivalents/g tissue
- Tissue uptake, Brain (striatum) ([3]; 24 h): 0.288 μg equivalents/g tissue
- Tissue uptake, Choroid plexus ([3]; 24 h): 2.342 μg equivalents/g tissue
- Tissue uptake, Meninges ([3]; 24 h): 4.881 μg equivalents/g tissue
- Tissue uptake, Blood (cardiac) ([3]; 24 h, BLQ = <0.051 μg equivalents/g, 12.5 mg/kg): undetectable
- Tissue uptake, Blood (cardiac) ([3]; 24 h, BLQ = <0.051 μg equivalents/g, listed as [^14C]GSK461364A, 12.5 mg/kg): BLQ^b
- Drug remaining in the brain ([3]; 24 h post-injection): 0.13–0.29 μg equivalents/ g
- Micrometastases Mean (231-BR cells [4]; 25 mg/kg IP every other day for 27 days from day 3): 177 lesions/ section
- reduction in micrometastases vs vehicle (231-BR cells [4]; 25 mg/kg, statistically insignificant): 26%
- Micrometastases Mean (231-BR cells [4]; 50 mg/kg IP every other day for 27 days from day 3): 159 lesions/ section
- decline in large brain metastases vs vehicle (231-BR cells [4]; 50 mg/kg, treatment started 3 days post-injection): 62%
- prolonged survival (231-BR cells [5]; treatment started 3 days post-injection): 17%
- survival compared to the vehicle control group (231-BR cells [5]; treatment started day 3, 7 or 14 post-injection): extended survival to the same extent
- dose enhancement factor (231-BR cells [6]): 1.5
- toxicity in dose finding [7]: toxic causing acute weight loss
- limiting toxicities [8]: neutropenia, thrombocytopenia and bone marrow suppression
- phospho-Histone H3 (pHH3) in circulating tumor cells [8]: Increased
- sensitivity in TP53 mutant cells (TP53 mutant cells): increased sensitivity
